# An excerpt weighted towards active compounds, which were near 10% of everything screened.
# Lmaj promast: Leishmania major promastigote growth inhibition, primary screen; Leishmania major promastigotes, resazurin fluorescence viability; AID 1063, 2008; 200,000 tested, 9% active; inhibition, % at 10 µM; in the data active = inhibition above about 50%;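 note: promastigotes grown with compound for 44 hours at 28 °C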
# PMI act: activators of human PMI, primary screen, biochemical, fluorescence intensity, near-Km mannose 6-phosphate; purified human PMI, coupled resazurin fluorescence, 20 min; stronger effect = higher value; 1 = vehicle control, 0 substrate-free wells; activation factor at 20 µM; 190,000 tested, 0.005% active; AID 1214, 2008;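 active = activation factor of 2 or more at 20 µM, relative to plate controls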
# Target sequence (P34949 whole entry, looked up): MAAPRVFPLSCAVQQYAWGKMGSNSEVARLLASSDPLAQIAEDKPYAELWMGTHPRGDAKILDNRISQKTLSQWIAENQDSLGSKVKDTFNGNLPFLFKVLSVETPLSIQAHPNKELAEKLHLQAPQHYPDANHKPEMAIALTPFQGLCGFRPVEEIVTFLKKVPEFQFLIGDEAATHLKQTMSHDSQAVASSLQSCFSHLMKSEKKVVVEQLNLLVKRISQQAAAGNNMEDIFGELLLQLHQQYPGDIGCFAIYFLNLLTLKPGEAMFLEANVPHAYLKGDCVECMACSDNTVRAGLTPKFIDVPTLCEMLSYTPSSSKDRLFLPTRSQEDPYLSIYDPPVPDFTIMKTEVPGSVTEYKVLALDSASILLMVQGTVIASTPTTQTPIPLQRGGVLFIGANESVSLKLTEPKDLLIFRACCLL
# PMI act hi M6P: human PMI activators, high substrate, primary screen, biochemical, fluorescence intensity, near-saturating mannose 6-phosphate; activation factor at 20 µM; coupled PMI enzyme assay, resazurin fluorescence, 20 min; stronger effect = higher value; 1 = untreated enzyme, 0 = substrate-free blank; 190,000 tested, 0.34% active; AID 1216, 2008;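 active = activation factor of 2 or more at 20 µM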
#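 Technique: Diaphorase-driven resazurin-to-resorufin fluorescence, excitation 544, emission 590 nm | Assay system: Human PMI in coupled enzyme assay | Times: Enzyme reaction with compound 20 min at room temperature | Medium: HEPES-buffered pH 7.4 with magnesium and detergent | Reagent: Mannose-6-phosphate 1.0 mM (near-saturating) plus 0.22 mM NADP+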
# Diaphorase act: compounds boosting diaphorase resazurin reduction – biochemical, uHTS, resorufin fluorescence, counter-screen for diaphorase-coupled primary assays, primary screen. 190,000 tested, 0.005% active. activation factor at 20 µM. Diaphorase/resazurin coupled assay, 16 min; stronger effect = higher value; 1 = vehicle wells, 0 = NADH-free wells;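 active = diaphorase activity raised at least twofold by the compound at 20 µM; inactive = activation factor below 2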
#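 Material: Clostridium kluyveri diaphorase, purified enzyme; Quantity: enzyme 0.07 U/mL final; Medium: HEPES pH 7.4 buffer with MgCl2 and Tween 20; Dosing: single compound dose of 20 µM, 1% DMSO final; Schedule: 16 min reaction at room temperature; Measured by: red resorufin fluorescence at 544/590 nm excitation/emission.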
# WT yeast gro inh: growth inhibition of WT strain, primary screen, mitochondrial fusion inhibitor project, WT and mutant strains, chemical genetic | inhibition, % at 10 µM | AID 1362, 2008 | mitochondrial fusion phenotypic screen | 190,000 tested, 2.1% active; in the data active = inhibition above about 58%; tested in S. cerevisiae
# * marks the source's active call; other numbers are inactive results; / = no result given.
SMILES,Lmaj promast,PMI act,PMI act hi M6P,Diaphorase act,WT yeast gro inh
CCOC(=O)c1cnc(-c2ccccc2O)nc1Cl,5,1.3,1.2,1,7
Cc1ccc(C(=O)c2sc(Nc3ccccc3)c(C#N)c2N)cc1,74*,1.5,1.3,1,-14
CN1c2ccccc2Oc2nnc(Cl)cc21,15,1,0.9,0.8,-26
Cc1ccc(CNC(=O)CCc2ccccc2)cc1,-2,0.9,1,0.9,-4
Cc1[nH][nH]c(=O)c1C(c1c(C)[nH][nH]c1=O)c1cn(Cc2ccc(F)cc2)c2ccccc12,99*,0.7,0.4,0.6,14
N#Cc1ccc(C(=O)Nc2cc(S(=O)(=O)N3CCCC3)ccc2OCC(F)(F)F)cc1,59*,1,1,0.9,-10
CC[n+]1oc(-c2ccccc2)cc1C,-3,1.1,1.1,1,15
O=C(/C=C/c1ccc(S(=O)(=O)N2CCOCC2)cc1)NCc1ccc(Cl)cc1,18,0.9,1.1,0.9,0
NC(=O)C1CCN(CC(=O)Nc2ccccc2Sc2ccccc2)CC1,3,0.9,1,0.9,-4
Cc1scc(-c2n[nH]c(=S)n2Cc2ccccc2)c1C,-9,0.9,0.9,0.9,71*
O=C(COc1ccc(-c2ccccc2)cc1)NNC(=O)NC1CCCCC1,-6,1,0.9,1,-3
COc1ccc(-n2cnnc2SCC(=O)NC2CCCc3ccccc32)cc1 (centres undefined),69*,1,0.9,0.8,-10
COc1ccc(Nc2nc(N3CCCCC3)nc3ccccc23)c(OC)c1,97*,1,1,0.9,42
COc1ccccc1Nc1nc(-c2sc(NC(=O)C(C)(C)C)nc2C)cs1,100*,0.7,0.8,0.9,-7
C=C(C)C1CC=C(C)/C(=N/NC(=O)C2CC2c2ccccc2)C1 (centres undefined),2,1.1,0.9,1,-14
S=C(NN=C1C2CC3CC(C2)CC1C3)Nc1ccccc1,99*,1,1,0.9,13
CC1=CCC2COC(c3ccc[n+](Cc4ccccc4)c3)C1C2 (centres undefined),47,0.8,0.6,0.7,0
O=C(CC12CC3CC(CC(C3)C1)C2)N/N=C\c1ccc[nH]1,16,1.4,1.1,0.7,-2
COc1cccc(OCCCCN2CCCCC2)c1,97*,0.9,1,0.9,-6
Cc1ccc(/C=C/C(=O)Nc2sc3c(c2C#N)CCCC3)o1,-6,1,0.9,0.9,-14
COc1ccccc1/C=C/C(=O)OCC(=O)c1c(N)n(C)c(=O)n(C)c1=O,-9,1,1,1,-5
COc1cc(/C=C/C(=O)c2ccccc2O)cc(OC)c1OC,13,1,1.1,1,1
COc1ccc(/C=N/NC(N)=S)cc1OC(=O)c1cccc2ccccc12,99*,0.9,1,0.9,61*
O=C1CCCC2=C1C(c1cccs1)n1nc(SCc3ccccc3F)nc1N2 (centres undefined),91*,0.9,0.9,0.8,-3
O=C(NNC(=S)NC(=O)C12CC3CC(CC(C3)C1)C2)c1ccncc1,78*,1,1.1,0.5,80*
SMILES,Lmaj promast,PMI act,PMI act hi M6P,Diaphorase act,WT yeast gro inh
FC(F)(F)c1cccc(NC(=S)NCc2ccc(Cl)cc2)c1,1,1,1,0.9,75*
CCOC(=O)C(Cc1ccc(Cl)cc1Cl)c1ccno1 (centres undefined),6,0.9,1,1,5
O=C(CN1CCCc2ccccc21)N/N=C/c1ccc(O)cc1O,98*,1.1,1.1,0.8,-14
COc1ccc(C2OC(=O)Cc3cc(OC)c(OC)cc32)cc1 (centres undefined),6,0.9,1,0.8,-2
O=C(O[C@@H]1OC2COC(=O)c3cc(O)c(O)c(O)c3-c3c(cc(O)c(O)c3O)C(=O)O[C@@H]([C@H]1O)[C@@H]2O)c1cc(O)c(O)c(O)c1,-6,0.5,0.8,0.4,18
CCC(Sc1nc2cc3c(cc2c(=O)n1Cc1ccco1)OCO3)C(=O)Nc1cccc(OC)c1 (centres undefined),96*,0.9,0.9,0.7,-9
COc1ccc(C(C)NC(=O)c2cccc([N+](=O)[O-])c2)cc1OC (centres undefined),10,1,1.1,1,2
CC(C)(C)NCc1ccccc1OCc1cccs1,82*,1,1,0.9,-4
CCCCCC/C(=N/O)c1ccccn1,91*,1.1,1.2,1,2
N#Cc1ccc(-c2csc(NC(=O)c3ccc(S(=O)(=O)N4CCc5ccccc5C4)cc3)n2)cc1,1,0.9,1,0.9,-8
Cc1nn(C(=O)CNS(=O)(=O)c2ccccc2)c(C)c1Sc1ccc(Cl)cc1,51*,0.9,1,0.9,32
Cc1cc(/C=C2/SC(=S)N(c3cccc(Cl)c3)C2=O)c(C)n1-c1cccnc1,46,/,/,/,/
COc1cc(/C=N/NC(=O)c2ccc(N(C)S(=O)(=O)c3ccccc3)cc2)cc(OC)c1OC,100*,0.8,0.9,0.8,-9
CC(C)CNC(=S)N1CCN(C(c2ccccc2)c2ccccc2)CC1,39,0.9,0.8,0.7,70*
COc1ccc(C2=Nn3c(nnc3-c3ccccc3)SC2)cc1OC,1,1,1,1,-12
COC(=O)C(NNc1ccccc1)(NC(=O)c1ccccc1F)C(F)(F)F (centres undefined),5,1.5,2.3*,0.9,14
COCc1cc(/C=N\NC(=O)Cc2ccc(OC)cc2)ccc1OC,7,1,0.9,1,-11
Cc1cc(C(=O)COC(=O)CC2Sc3ccccc3NC2=O)c(C)n1-c1cccc(C(F)(F)F)c1 (centres undefined),97*,0.9,0.9,0.7,31
Cc1ccc(C(=O)OCC(=O)Nc2ccccc2Sc2ccccc2)cc1C,62*,1,1.1,0.9,1
Cc1ccc2nc(-c3cccnc3)c(NC3CCCCC3)n2c1,88*,0.9,1,0.8,12
COc1cccc(C(=O)Oc2cc3c4c(c2)C(C)=CC(C)(C)N4C(=O)C3=O)c1,3,0.8,0.8,0.9,30
Cc1ccc2cc(C=C(C#N)C#N)c(N3CCCCC3)nc2c1,99*,1,0.9,0.8,-13
COc1ccc(-c2cc(C(=O)N3CCN(C(c4ccccc4)c4ccccc4)CC3)no2)cc1OC,94*,0.8,0.8,0.7,-20
Cc1nn(-c2ccccc2)c(C)c1NC(=O)COc1ccc(Br)cc1Cl,-6,0.8,0.9,0.8,-4
COc1ccc(CCNC(=O)COc2ccc(N(C)S(=O)(=O)c3ccc(Cl)cc3)cc2)cc1,97*,1,1,0.8,8
CNC(=S)NCCc1cc2c(OC)ccc(OC)c2[nH]c1=O,-5,0.9,0.6,0.8,-4

# Source: PubChem BioAssay
